Source: ChEMBL document CHEMBL3525900, “Pharmacokinetics, distribution, and metabolism of [14C]sunitinib in rats, monkeys, and humans” (Drug Metab Dispos, 2012)

Key:
Rattus norvegicus [1] = assay: Apparent terminal half life as total radioactivity in female Sprague-Dawley rat plasma at 5 mg/kg, iv administered as single dose by LC/MS/MS analysis; format: ADME, organism-based; design: dose 5 mg/kg, dosed compound name [14C]Sunitinib, route intravenous; conditions: in vivo
Outline: (§1)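 Single dose of [14C]sunitinib L-malate as free base, 50 µCi/kg. IV dose was 5 mg/kg by tail vein in 5 females. Oral dose was 15 mg/kg by gavage in 3 females and 3 males. Total radioactivity was by scintillation counting. […] Cmax was read from raw data, t½ by log-linear regression, AUC by linear trapezoidal rule.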

Rattus norvegicus [2] = assay: Cmax as total radioactivity in male Sprague-Dawley rat plasma at 15 mg/kg, po administered as single dose by LC/MS/MS analysis; format: ADME, organism-based; design: dose 15 mg/kg, dosed compound name [14C]Sunitinib, route oral; conditions: in vivo; outline: as §1
Homo sapiens = assay: Cmax as total radioactivity in human plasma at 50 mg, po administered as single dose measured up to 24 hrs by LC/MS/MS analysis; format: ADME, organism-based; design: dose 50 mg, dosed compound name [14C]Sunitinib, route oral; conditions: in vivo
Outline: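 Open-label phase I study in 8 subjects given one 50 mg oral dose of [14C]sunitinib (100 µCi). Plasma total radioactivity was counted by scintillation on triplicate 0.25 mL aliquots. Sunitinib was quantified by LC-MS-MS. Noncompartmental analysis: Cmax read directly, terminal t½ = ln(2)/slope of the log-concentration regression, AUC by linear trapezoidal rule to the last detectable concentration.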

Cynomolgus monkey = assay: Terminal half life as total radioactivity in female cynomolgus monkey plasma at 6 mg/kg, po administered as single dose by LC/MS/MS analysis; format: ADME, organism-based, Macaca fascicularis; design: dose 6 mg/kg, dosed compound name [14C]Sunitinib, route oral; conditions: in vivo
[3] = Drug recovery in urine of female Sprague-Dawley rat at 15 mg/kg, po administered as single dose during 0 to 72 hrs by liquid scintillation counting; format: ADME, organism-based; design: dose 15 mg/kg, dosed compound name [14C]Sunitinib, route oral; conditions: in vivo
[4] = Drug concentration in female albino rat brown fat assessed as radioactivity per gram of tissue at 20 mg/kg administered as single dose via gastric gavage measured after 3 hrs by autoradiographic analysis; format: ADME, organism-based, Brown adipose tissue; design: dose 20 mg/kg, dosed compound name [14C]Sunitinib; conditions: in vivo, po
Outline: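 Sprague Dawley (albino) and Lister Hooded (pigmented) rats, ca 7-8 weeks old, 179-310 g, acclimated 7 days. Single gavage dose of [14C]sunitinib L-malate (15 mg freebase/kg, 100 µCi/kg). One male and one female killed by CO2 per time point: albino at 3, 6, 24, 72, 168 h; pigmented at 24, 72, 168, 336 h. Carcasses frozen in solid CO2/hexane, 30 µm sagittal sections freeze-dried. Tissue radioactivity read by quantitative whole-body autoradiography against regression of standards, mean background subtracted.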

[5] = Drug concentration in female albino rat skeletal muscle assessed as radioactivity per gram of tissue at 20 mg/kg administered as single dose via gastric gavage measured after 3 hrs by autoradiographic analysis; format: ADME, organism-based; design: dose 20 mg/kg, dosed compound name [14C]Sunitinib; conditions: in vivo, po
Large intestine = assay: Drug concentration in male albino rat large intestine assessed as radioactivity per gram of tissue at 20 mg/kg administered as single dose via gastric gavage measured after 6 hrs by autoradiographic analysis; format: ADME, organism-based; design: dose 20 mg/kg, dosed compound name [14C]Sunitinib; conditions: in vivo, po
[6] = Drug concentration in male albino rat lymph node assessed as radioactivity per gram of tissue at 20 mg/kg administered as single dose via gastric gavage measured after 6 hrs by autoradiographic analysis; format: ADME, organism-based; design: dose 20 mg/kg, dosed compound name [14C]Sunitinib; conditions: in vivo, po
Pancreas = assay: Drug concentration in male albino rat pancreas assessed as radioactivity per gram of tissue at 20 mg/kg administered as single dose via gastric gavage measured after 6 hrs by autoradiographic analysis; format: ADME, organism-based; design: dose 20 mg/kg, dosed compound name [14C]Sunitinib; conditions: in vivo, po
Lung = assay: Drug concentration in male albino rat lung assessed as radioactivity per gram of tissue at 20 mg/kg administered as single dose via gastric gavage measured after 3 hrs by autoradiographic analysis; format: ADME, organism-based; design: dose 20 mg/kg, dosed compound name [14C]Sunitinib; conditions: in vivo, po
[7] = Drug concentration in male albino rat skeletal muscle assessed as radioactivity per gram of tissue at 20 mg/kg administered as single dose via gastric gavage measured after 3 hrs by autoradiographic analysis; format: ADME, organism-based; design: dose 20 mg/kg, dosed compound name [14C]Sunitinib; conditions: in vivo, po
[8] = Drug concentration in female albino rat skeletal muscle assessed as radioactivity per gram of tissue at 20 mg/kg administered as single dose via gastric gavage measured after 6 hrs by autoradiographic analysis; format: ADME, organism-based; design: dose 20 mg/kg, dosed compound name [14C]Sunitinib; conditions: in vivo, po
Small intestine [9] = assay: Drug concentration in female albino rat small intestine assessed as radioactivity per gram of tissue at 20 mg/kg administered as single dose via gastric gavage measured after 6 hrs by autoradiographic analysis; format: ADME, organism-based; design: dose 20 mg/kg, dosed compound name [14C]Sunitinib; conditions: in vivo, po
[10] = Drug concentration in male Lister Hooded pigmented rat preputial gland assessed as radioactivity per gram of tissue at 20 mg/kg administered as single dose via gastric gavage measured after 168 hrs by autoradiographic analysis; format: ADME, organism-based; design: dose 20 mg/kg, dosed compound name [14C]Sunitinib; conditions: in vivo, po
Kidney = assay: Drug concentration in male Lister Hooded pigmented rat kidney assessed as radioactivity per gram of tissue at 20 mg/kg administered as single dose via gastric gavage measured after 168 hrs by autoradiographic analysis; format: ADME, organism-based; design: dose 20 mg/kg, dosed compound name [14C]Sunitinib; conditions: in vivo, po
Small intestine [11] = assay: Drug concentration in female albino rat small intestine assessed as radioactivity per gram of tissue at 20 mg/kg administered as single dose via gastric gavage measured after 3 hrs by autoradiographic analysis; format: ADME, organism-based; design: dose 20 mg/kg, dosed compound name [14C]Sunitinib; conditions: in vivo, po
Small intestine [12] = assay: Drug concentration in male albino rat small intestine assessed as radioactivity per gram of tissue at 20 mg/kg administered as single dose via gastric gavage measured after 72 hrs by autoradiographic analysis; format: ADME, organism-based; design: dose 20 mg/kg, dosed compound name [14C]Sunitinib; conditions: in vivo, po
[13] = Drug concentration in male albino rat thyroid gland assessed as radioactivity per gram of tissue at 20 mg/kg administered as single dose via gastric gavage measured after 6 hrs by autoradiographic analysis; format: ADME, organism-based; design: dose 20 mg/kg, dosed compound name [14C]Sunitinib; conditions: in vivo, po
[14] = Drug concentration in female Lister Hooded pigmented rat lachrymal gland assessed as radioactivity per gram of tissue at 20 mg/kg administered as single dose via gastric gavage measured after 24 hrs by autoradiographic analysis; format: ADME, organism-based; design: dose 20 mg/kg, dosed compound name [14C]Sunitinib; conditions: in vivo, po
Outline: (§2)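 Lister Hooded (pigmented) rats, ca 7-8 weeks old, acclimated 7 days, given [14C]sunitinib L-malate by gastric gavage at 20 mg/kg (15 mg freebase/kg, 100 µCi/kg). One male and one female killed by CO2 at 24, 72, 168 and 336 h. Carcasses frozen in solid CO2/hexane and embedded in frozen cellulose. 30 µm sagittal cryosections were freeze-dried. Tissue radioactivity measured by quantitative whole-body autoradiography against calibration standards, with background subtracted.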

[15] = Drug concentration in female albino rat eye assessed as radioactivity per gram of tissue at 20 mg/kg administered as single dose via gastric gavage measured after 24 hrs by autoradiographic analysis; format: ADME, organism-based; design: dose 20 mg/kg, dosed compound name [14C]Sunitinib; conditions: in vivo, po
Outline: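 Sprague Dawley albino rats, ca 7-8 weeks old, dosed once by gastric gavage with [14C]sunitinib L-malate (15 mg freebase/kg, 100 µCi/kg). One male and one female killed by CO2 at 3, 6, 24, 72 and 168 h. Carcasses frozen in solid CO2/hexane, embedded and cut into 30 µm sagittal sections, then freeze-dried. Radioactivity quantified by whole-body autoradiography against standards by regression, background subtracted.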

Small intestine [16] = assay: Drug concentration in female Lister Hooded pigmented rat small intestine assessed as radioactivity per gram of tissue at 20 mg/kg administered as single dose via gastric gavage measured after 24 hrs by autoradiographic analysis; format: ADME, organism-based; design: dose 20 mg/kg, dosed compound name [14C]Sunitinib; conditions: in vivo, po; outline: as §2
Adrenal = assay: Drug concentration in female Lister Hooded pigmented rat adrenal assessed as radioactivity per gram of tissue at 20 mg/kg administered as single dose via gastric gavage measured after 168 hrs by autoradiographic analysis; format: ADME, organism-based; design: dose 20 mg/kg, dosed compound name [14C]Sunitinib; conditions: in vivo, po
Outline: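 Pigmented Lister Hooded rats, 7-8 weeks old, received [14C]sunitinib L-malate by gavage at 20 mg/kg (15 mg freebase/kg, 100 µCi/kg). One rat per sex was killed by CO2 at each of 24, 72, 168 and 336 h. Carcasses were frozen in solid CO2/hexane and cut into 30 µm sagittal sections, then freeze-dried. Tissue radioactivity was quantified by whole-body autoradiography calibrated against standards by regression (LOQ 0.04–0.06 µg eq/g).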

[17] = Drug concentration in female Lister Hooded pigmented rat eye assessed as radioactivity per gram of tissue at 20 mg/kg administered as single dose via gastric gavage measured after 168 hrs by autoradiographic analysis; format: ADME, organism-based; design: dose 20 mg/kg, dosed compound name [14C]Sunitinib; conditions: in vivo, po; outline: as §2

t1/2 lambda z (Rattus norvegicus [1]): 10.3 h
Cmax (Rattus norvegicus [2]): 5220 ngequiv/ml
Cmax (Homo sapiens): 67.4 ngequiv/ml
beta t1/2 (Cynomolgus monkey): 121 h
Radiolabel recovery [3]: 9.3%
Radiolabel recovery [4]: 10.63 ugequiv
Radiolabel recovery [5]: 3.97 ugequiv
Radiolabel recovery (Large intestine): 5.38 ugequiv
Radiolabel recovery [6]: 11.26 ugequiv
Radiolabel recovery (Pancreas): 9.18 ugequiv
Radiolabel recovery (Lung): 20.7 ugequiv
Radiolabel recovery [7]: 2.92 ugequiv
Radiolabel recovery [8]: 3.33 ugequiv
Radiolabel recovery (Small intestine [9]): 10.28 ugequiv
Radiolabel recovery [10]: 0.06 ugequiv
Radiolabel recovery (Kidney): 0.06 ugequiv
Radiolabel recovery (Small intestine [11]): 14.16 ugequiv
Radiolabel recovery (Small intestine [12]): 0.15 ugequiv
Radiolabel recovery [13]: 18.76 ugequiv
Radiolabel recovery [14]: 2.05 ugequiv
Radiolabel recovery [15]: 0.43 ugequiv
Radiolabel recovery (Small intestine [16]): 1.16 ugequiv
Radiolabel recovery (Adrenal): 0.35 ugequiv
Radiolabel recovery [17]: 73.04 ugequiv
SMILES: CCN(CC)CCNC(=O)c1c(C)[nH]c(/[14CH]=C2\C(=O)Nc3ccc(F)cc32)c1C.O=C(O)C[C@H](O)C(=O)O
